Results from ChEMBL document CHEMBL3286267, “Discovery of MK-4409, a Novel Oxazole FAAH Inhibitor for the Treatment of Inflammatory and Neuropathic Pain” (ACS Med Chem Lett, 2014).
Calls of active or inactive are those of the source. The rule behind the calls is not given here.

What was measured:
[1] = Fraction unbound in human plasma; format: ADME, cell-free
[2] = Plasma concentration in Sprague-Dawley rat at 30 mg/kg/day, po measured after 3 hrs on day 3; format: ADME, organism-based; design: route oral
How it was run: (§1)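 Chronic paradigm in the CFA inflammatory pain model in rats (intraplantar complete Freund's adjuvant in the hind paw). Daily oral dosing continued for up to 10 days, with a pan CB agonist run for comparison. Allodynia was followed over the days. Plasma exposures were sampled at 3 and 24 h after dosing at 30 mg/kg.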

[3] = Fraction unbound in rhesus monkey plasma; format: ADME, cell-free, Macaca mulatta
[4] = Half life in rat at 1 mg/kg, iv and 2 mg/kg, po; format: ADME, organism-based; details: in vivo
How it was run: (§2)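 Rat PK given 1 mg/kg iv in DMSO/PEG400/H2O 20/60/20 and 2 mg/kg po in either Imwitor/Tween 1/1 or PEG400/Tween80/H2O 40/10/50. Half-life, clearance, volume of distribution, dose-normalized AUC (AUCN) and oral bioavailability were derived.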

[5] = Plasma concentration in Sprague-Dawley rat at 30 mg/kg/day, po measured after 3 hrs on day 2; format: ADME, organism-based; design: route oral; how it was run: as §1
Rattus norvegicus [6] = assay: Analgesic activity in Sprague-Dawley rat complete Freund's adjuvant-induced inflammatory pain model assessed as reversal of mechanical allodynia at 30 mg/kg, po single dose measured after 3 hrs; format: functional
How it was run: (§3)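 Inflammatory pain induced in rats by intraplantar injection of complete Freund's adjuvant into the hind paw. Mechanical allodynia was assessed at 1 and 3 h after a single oral dose. For each rat, percent reversal = (postdose – predose)/(preinjury – predose), averaged over n = 6.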

[7] = Fraction unbound in rat plasma; format: ADME, cell-free
[8] = Fraction unbound in dog plasma; format: ADME, cell-free, Canis lupus familiaris
[9] = Volume of distribution at steady state in rat at 1 mg/kg, iv and 2 mg/kg, po; format: ADME, organism-based; details: in vivo, read-out: Vdss; how it was run: as §2
[10] = Bioavailability in rat at 1 mg/kg, iv and 2 mg/kg, po; format: ADME, organism-based; details: in vivo; how it was run: as §2
[11] = Plasma concentration in Sprague-Dawley rat at 30 mg/kg/day, po measured after 3 hrs on day 8; format: ADME, organism-based; design: route oral; how it was run: as §1
[12] = Plasma concentration in Sprague-Dawley rat at 30 mg/kg/day, po measured after 3 hrs on day 10; format: ADME, organism-based; design: route oral; how it was run: as §1
[13] = Plasma concentration in Sprague-Dawley rat at 30 mg/kg/day, po measured after 24 hrs on day 5; format: ADME, organism-based; design: route oral; how it was run: as §1
[14] = Plasma concentration in Sprague-Dawley rat at 30 mg/kg/day, po measured after 3 hrs on day 1; format: ADME, organism-based; design: route oral; how it was run: as §1
[15] = Plasma concentration in Sprague-Dawley rat at 30 mg/kg/day, po measured after 24 hrs on day 10; format: ADME, organism-based; design: route oral; how it was run: as §1
[16] = Plasma concentration in Sprague-Dawley rat at 30 mg/kg/day, po measured after 3 hrs on day 9; format: ADME, organism-based; design: route oral; how it was run: as §1
Rattus norvegicus [17] = assay: Dose normalized AUC in rat at 1 mg/kg, iv and 2 mg/kg, po; format: ADME, organism-based; details: in vivo; how it was run: as §2
Rattus norvegicus [18] = assay: Toxicity in Harlan rat assessed as motor impairment at 3 mg/kg, po by rotarod test; format: organism-based; design: dose 3 mg/kg, route oral; details: in vivo
[19] = Plasma concentration in Sprague-Dawley rat at 30 mg/kg/day, po measured after 24 hrs on day 8; format: ADME, organism-based; design: route oral; how it was run: as §1
[20] = Plasma concentration in Sprague-Dawley rat at 30 mg/kg/day, po measured after 24 hrs on day 9; format: ADME, organism-based; design: route oral; how it was run: as §1
Rattus norvegicus [21] = assay: Analgesic activity in Sprague-Dawley rat complete Freund's adjuvant-induced inflammatory pain model assessed as reversal of mechanical allodynia at 10 mg/kg, po single dose measured after 1 hr; format: functional; how it was run: as §3
[22] = biological target: T1, Fatty-acid amide hydrolase 1 (Rattus norvegicus, UniProt P97612); assay: Inhibition of rat FAAH lysate using AMCAA as substrate by fluorescence assay
T1 sequence (P97612 whole entry): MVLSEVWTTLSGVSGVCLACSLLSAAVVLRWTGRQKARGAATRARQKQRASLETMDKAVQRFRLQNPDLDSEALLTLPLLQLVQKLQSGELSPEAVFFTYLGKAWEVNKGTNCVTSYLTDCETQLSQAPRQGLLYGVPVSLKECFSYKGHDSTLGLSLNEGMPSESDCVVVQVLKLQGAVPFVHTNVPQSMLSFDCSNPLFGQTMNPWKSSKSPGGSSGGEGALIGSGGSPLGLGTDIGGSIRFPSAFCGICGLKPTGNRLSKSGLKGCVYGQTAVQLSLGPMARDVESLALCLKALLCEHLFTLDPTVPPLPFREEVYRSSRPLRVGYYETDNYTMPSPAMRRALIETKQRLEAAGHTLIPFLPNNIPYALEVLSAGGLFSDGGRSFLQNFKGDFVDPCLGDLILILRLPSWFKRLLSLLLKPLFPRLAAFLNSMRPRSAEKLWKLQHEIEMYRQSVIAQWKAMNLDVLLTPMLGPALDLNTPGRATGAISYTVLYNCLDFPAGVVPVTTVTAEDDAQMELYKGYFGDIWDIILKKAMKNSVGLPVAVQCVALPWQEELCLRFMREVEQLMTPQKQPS
How it was run: (§4)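 In vitro assays, with values reported as the average of at least three duplicates.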

[23] = Inhibition of human vesicular monoamine transporter; how it was run: as §4
Rattus norvegicus [24] = assay: Analgesic activity in Sprague-Dawley rat complete Freund's adjuvant-induced inflammatory pain model assessed as reversal of mechanical allodynia at 10 mg/kg, po single dose measured after 3 hrs; format: functional; how it was run: as §3
[25] = biological target: T2, Fatty-acid amide hydrolase 1 (Homo sapiens, UniProt O00519); assay: Inhibition of human FAAH lysate using AMCAA as substrate by fluorescence assay; how it was run: as §4
T2 sequence (O00519 whole entry): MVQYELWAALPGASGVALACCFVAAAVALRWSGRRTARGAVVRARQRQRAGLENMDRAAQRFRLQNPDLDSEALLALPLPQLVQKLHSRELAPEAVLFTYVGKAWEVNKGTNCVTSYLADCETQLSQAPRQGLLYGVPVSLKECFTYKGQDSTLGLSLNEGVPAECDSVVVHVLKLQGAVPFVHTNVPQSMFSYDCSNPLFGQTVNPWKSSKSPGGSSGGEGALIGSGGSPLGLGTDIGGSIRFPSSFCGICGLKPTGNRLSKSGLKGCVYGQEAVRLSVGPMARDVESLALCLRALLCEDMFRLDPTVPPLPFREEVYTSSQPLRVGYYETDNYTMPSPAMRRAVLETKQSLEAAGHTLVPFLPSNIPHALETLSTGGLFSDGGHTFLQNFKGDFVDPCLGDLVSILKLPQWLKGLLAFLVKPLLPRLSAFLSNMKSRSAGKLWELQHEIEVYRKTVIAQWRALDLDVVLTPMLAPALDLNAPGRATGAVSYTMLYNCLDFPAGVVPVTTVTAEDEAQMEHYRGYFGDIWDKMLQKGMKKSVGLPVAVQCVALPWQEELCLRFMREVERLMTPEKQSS

[26] = biological target: Voltage-gated inwardly rectifying potassium channel KCNH2 (Homo sapiens, UniProt Q12809); assay: Displacement of [35S]MK-499 from human ERG
How it was run: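 hERG K+ channel binding assay measuring displacement of the radiolabelled channel blocker [35S]MK-499. Values are averages of at least three duplicates.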

[27] = Plasma concentration in Sprague-Dawley rat at 30 mg/kg/day, po measured after 3 hrs on day 5; format: ADME, organism-based; design: route oral; how it was run: as §1
Rattus norvegicus [28] = assay: Analgesic activity in Sprague-Dawley rat complete Freund's adjuvant-induced inflammatory pain model assessed as reversal of mechanical allodynia at 30 mg/kg, po single dose measured after 1 hr; format: functional; how it was run: as §3
Rattus norvegicus [29] = assay: Analgesic activity in Sprague-Dawley rat complete Freund's adjuvant-induced inflammatory pain model assessed as reversal of mechanical allodynia at 30 mg/kg/day, po measured up to 10 days; format: functional, organism-based; how it was run: as §1
[30] = Plasma concentration in Sprague-Dawley rat at 30 mg/kg/day, po measured after 24 hrs on day 3; format: ADME, organism-based; design: route oral; how it was run: as §1
[31] = Clearance in rat at 1 mg/kg, iv and 2 mg/kg, po; format: ADME, organism-based; details: in vivo; how it was run: as §2
[32] = Plasma concentration in Sprague-Dawley rat at 30 mg/kg/day, po measured after 24 hrs on day 2; format: ADME, organism-based; design: route oral; how it was run: as §1
Rattus norvegicus [33] = assay: Antiallodynic activity in Harlan rat spinal nerve ligation model of neuropathic pain assessed as reversal of allodynia at 3 mg/kg, po; format: functional
[34] = Clearance in rat at 1 mg/kg, iv and 1 to 2 mg/kg, po; format: ADME, organism-based; details: in vivo; how it was run: as §2
[35] = Volume of distribution at steady state in rat at 1 mg/kg, iv and 1 to 2 mg/kg, po; format: ADME, organism-based; details: in vivo, read-out: Vdss; how it was run: as §2
[36] = Half life in rat at 1 mg/kg, iv and 1 to 2 mg/kg, po; format: ADME, organism-based; details: in vivo; how it was run: as §2
Rattus norvegicus [37] = assay: Dose normalized AUC in rat at 1 mg/kg, iv and 1 to 2 mg/kg, po; format: ADME, organism-based; details: in vivo; how it was run: as §2
[38] = Bioavailability in rat at 1 mg/kg, iv and 1 to 2 mg/kg, po; format: ADME, organism-based; details: in vivo; how it was run: as §2
Rattus norvegicus [39] = assay: Analgesic activity in Sprague-Dawley rat complete Freund's adjuvant-induced inflammatory pain model assessed as reversal of mechanical allodynia at 2 mg/kg/day, ip measured up to 5 days; format: functional, organism-based
How it was run: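 Inflammatory pain induced in rats by intraplantar injection of complete Freund's adjuvant into the hind paws. Mechanical allodynia was followed under a chronic repeated-dosing paradigm across several days to check for loss of antinociception (tachyphylaxis).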

Chain of Voltage-gated inwardly rectifying potassium channel KCNH2 (Q12809 whole entry): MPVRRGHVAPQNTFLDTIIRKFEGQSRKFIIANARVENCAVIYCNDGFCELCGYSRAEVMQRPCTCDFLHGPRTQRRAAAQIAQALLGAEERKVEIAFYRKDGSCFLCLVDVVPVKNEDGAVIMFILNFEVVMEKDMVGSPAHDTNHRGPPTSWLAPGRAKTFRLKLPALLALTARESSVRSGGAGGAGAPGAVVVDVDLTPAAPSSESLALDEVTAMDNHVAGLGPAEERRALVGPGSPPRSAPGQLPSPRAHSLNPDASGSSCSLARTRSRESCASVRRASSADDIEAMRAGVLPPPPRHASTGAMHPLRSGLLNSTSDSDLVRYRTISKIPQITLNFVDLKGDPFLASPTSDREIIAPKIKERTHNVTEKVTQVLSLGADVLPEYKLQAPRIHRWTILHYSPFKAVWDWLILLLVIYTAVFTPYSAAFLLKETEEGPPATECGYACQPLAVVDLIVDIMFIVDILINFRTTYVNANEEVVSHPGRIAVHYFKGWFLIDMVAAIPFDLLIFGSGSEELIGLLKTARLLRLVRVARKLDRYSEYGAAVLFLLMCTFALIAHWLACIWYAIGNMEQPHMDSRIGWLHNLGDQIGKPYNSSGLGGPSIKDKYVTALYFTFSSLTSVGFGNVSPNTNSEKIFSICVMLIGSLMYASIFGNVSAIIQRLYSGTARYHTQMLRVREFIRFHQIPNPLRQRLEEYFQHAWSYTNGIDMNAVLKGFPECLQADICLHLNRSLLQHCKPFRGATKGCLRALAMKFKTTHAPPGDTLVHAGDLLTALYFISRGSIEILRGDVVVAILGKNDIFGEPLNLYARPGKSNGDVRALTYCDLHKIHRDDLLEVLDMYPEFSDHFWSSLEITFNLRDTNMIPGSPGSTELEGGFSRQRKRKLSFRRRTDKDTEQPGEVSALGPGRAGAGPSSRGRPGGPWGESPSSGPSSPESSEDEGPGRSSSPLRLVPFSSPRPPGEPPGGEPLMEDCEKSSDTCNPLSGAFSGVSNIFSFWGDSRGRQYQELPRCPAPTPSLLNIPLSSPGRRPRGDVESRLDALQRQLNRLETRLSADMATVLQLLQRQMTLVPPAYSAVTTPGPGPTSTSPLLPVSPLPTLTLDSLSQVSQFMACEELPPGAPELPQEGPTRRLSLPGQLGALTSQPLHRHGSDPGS

## CC(C)(O)c1ccc(-c2nc(-c3ccc(F)cc3)oc2Sc2ccc(Cl)cn2)cn1
[1]
  fraction unbound: 0.016
[2]
  concentration at 3 h: 11.9 µM
[3]
  fraction unbound: 0.008
[4]
  half-life: 4.3 h
[5]
  concentration at 3 h: 8 µM
Rattus norvegicus [6]
  Activity: 71%
[7]
  fraction unbound: 0.029
[8]
  fraction unbound: 0.012
[9]
  Vd: 6.2 L/kg
[10]
  bioavailability: 120%
[11]
  concentration at 3 h: 12.2 µM
[12]
  concentration at 3 h: 14.2 µM
[13]
  concentration at 24 h: 6.5 µM
[14]
  concentration at 3 h: 5.4 µM
[15]
  concentration at 24 h: 7.9 µM
[16]
  concentration at 3 h: 13.7 µM
Rattus norvegicus [17]
  AUC/dose: 2.2 µM·kg·h/mg
Rattus norvegicus [18]
  Activity: Non-toxic
[19]
  concentration at 24 h: 7.3 µM
[20]
  concentration at 24 h: 8.3 µM
Rattus norvegicus [21]
  Activity: 49%
[22]
  IC50: 0.011 µM
[23]
  EC50: > 20 µM
Rattus norvegicus [24]
  Activity: 51%
[25]
  IC50: 0.011 µM
[26]
  Ki: 1.25 µM
[27]
  concentration at 3 h: 13.2 µM
Rattus norvegicus [28]
  Activity: 70%
Rattus norvegicus [29]
  Activity: Active
[30]
  concentration at 24 h: 4.1 µM
[31]
  clearance: 20 mL/min/kg
[32]
  concentration at 24 h: 2.1 µM
Rattus norvegicus [33]
  inhibition in vivo at 3 mg/kg: 50%

## Clc1ccc(Sc2cn(-c3ccccc3)nc2-c2ccc3c(c2)OCCO3)cc1
[22]
  IC50: 0.008 µM
[25]
  IC50: 0.027 µM
[26]
  Ki: > 30 µM

## CS(=O)(=O)c1ccc(-c2nc(-c3ccccc3)oc2Sc2ccc(Cl)cc2)cc1
[22]
  IC50: 0.006 µM
[25]
  IC50: 0.013 µM
[26]
  Ki: 28.5 µM

## CC(C)(O)c1cnc(-c2nn(-c3ccc(F)cc3)cc2Sc2ccc(Cl)cc2)cn1
[34]
  clearance: 33.8 mL/min/kg
Rattus norvegicus [6]
  Activity: 40%
[35]
  Vd: 15.8 L/kg
Rattus norvegicus [21]
  Activity: 42%
[36]
  half-life: 4.9 h
[22]
  IC50: 0.01 µM
[23]
  EC50: 1.16 µM
Rattus norvegicus [24]
  Activity: 38%
[25]
  IC50: 0.032 µM
[26]
  Ki: 0.74 µM
Rattus norvegicus [37]
  AUC/dose: 1.07 µM·kg·h/mg
Rattus norvegicus [28]
  Activity: 58%
[38]
  bioavailability: 96%

## Cc1c(C(=O)c2cccc3ccccc23)c2cccc3c2n1[C@H](CN1CCOCC1)CO3
Rattus norvegicus [39]
  Activity: inactive
